System: MS2 coat protein
Test: apparent Kd, MS2 coat protein; higher = weaker binding; RNA-MaP array
Procedure, shortened: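 Fluorescently labeled MS2 coat protein, from 1.5 nM to 3 μM, was incubated at room temperature with designed RNAs transcribed on an Illumina sequencing chip from sequenced DNA templates. Times ran from 0.8–1.5 h at the lowest concentrations to 10–20 min at the highest, in Tris-HCl pH 7.5 buffer with KCl, MgCl2, BSA, DTT, tRNA and Tween20, with or without input ligand. Each apparent Kd is the median of per-cluster binding-curve fits, and designs with fewer than 10 measured clusters were excluded.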

[1] = designed as: OFF switch for flavin mononucleotide, no ligand
[2] = ligand present: flavin mononucleotide, designed as: OFF switch for flavin mononucleotide
[3] = designed as: ON switch for flavin mononucleotide, no ligand
[4] = ligand present: flavin mononucleotide, designed as: ON switch for flavin mononucleotide

| Sequence | apparent Kd [1] [nM] | apparent Kd [2] [nM] | apparent Kd [3] [nM] | apparent Kd [4] [nM] | also measured |
| --- | --- | --- | --- | --- | --- |
| GGUGAGUCAGGAUAUUGUGCAUUUGAGACCCACACGGGACACAAGAAGGGACAUGAGGAUCACCCAUGUGCUCA | 9.73 | 12.8 | – | – | – |
| UCAUCACAUGAGGAUCACCCAUGUCGUAGGUGAUCAGGAUAUGCCUAUGCCUCCAUGGCGGCAGAAGGGAUGCGGG | – | – | 795 | 603 | – |
| UUGAUCUGACGAGGAUAUAUCAUAACACCUUUGAUAGAAGGCGUGAUCGACAUGAGGAUCACCCAUGUGCGUGACUUUGGUAGU | – | – | 11.6 | 10.8 | – |
| CACAUGAGGAUCACCCAUGUUCGUUCACUUCAUGUAAUGAUUAGAAGGUCACGCGCCUAUCUGCUGAAGGAUAUAAUCCCGAAA | 11.1 | 10.1 | – | – | – |
| AAGUUGAGCACAAAGGAUAUUUGUAAACAAACAUGAGGAUCACCCAUGUGAACAAUAGUACAUACAAAGAAGGUUGAGAUACAUGU | – | – | 54.2 | 25.9 | – |
| GCAAGAGAGCAGAAGGUUGAGGGCGUUCCCGUUUACAUGAGGAUCACCCAUGUUGCUAACAUGUCAAAGGAUAUGCCUAACGCU | 70.8 | 63.8 | – | – | – |
| GGCGUAUCAGGAUAUGCGUUUUGAGACAUGAGGAUCACCCAUGUCCUUAGCUCAGUUAAAGCAGAAGGGAUUAUUA | 16.9 | 34.1 | – | – | – |
| AUCACUGAGCGAGGAUAUUAUUUCAAAUCAACGACGAUCCUACACAUGAGGAUCACCCAUGUUAGUAAGAAGGCGCGCCAGAUG | 62.5 | 93.5 | – | – | – |
| UUUCUCAAUGUCAGGAUAUAGAUUUGACAUCCUCACUAGAAGGGACAUGAGGAUCACCCAUGUGUCAAUGCGGC | – | 17.6 | – | – | – |
| UAGCCUCUUAGAGGAUAUUCAUAAGCACGCAAUGAAGAAGGCUAGGACAAGUGGGACAUGAGGAUCACCCAUGUGGGAAUAUGU | 43.3 | 36.8 | – | – | – |
| GCAGUUGGUCUCUCACAUGAGGAUCACCCAUGUUCUUAGUUUCAGGAUAUAUGAGCGAAUUGCGGAUAGAAGGGAAACAGUCAC | 41.6 | 49.7 | – | – | – |
| CAGAGCCAAAACAAGGAUAUACAUAACAUUACAUGAGGAUCACCCAUGUUAUAGCUAACCUUGUAGUAGAAGGUGUUUGGCAACAU | – | – | 7.36 | 6.39 | – |
| CCCGGUGAUGUCAAACAUGAGGAUCACCCAUGUCUUCACCAUAGAAGGCGCUUUAUUCUAGCUAGCGAGGAUAUAUGGUUUCAG | 39.6 | 44.6 | – | – | – |
| GUUGAGGUGGUAGGAUAUAGUUUACACAUGAGGAUCACCCAUGUAUUCUAGACUUCAAGCCUCACCUAGAAGGACCCGUGCAAA | 4.91 | 4.75 | – | – | – |
| GACCGGACAUCCUAGGAUAUUUAUACUGAUACAUGAGGAUCACCCAUGUUUGGAAACAUCGUACGAAAGAAGGAGGAGACCUCUGA | – | – | 11.7 | 10.8 | – |
| GAGAGAAAGCCAGGAUAUUAGAACUAGGCACAUGAGGAUCACCCAUGUGGUGAUGAUCAUAAGACUAAGAAGGGGCACCGGAUU | – | – | 521 | 450 | – |
| GUUAGUUGUGAGGAUAUUCAGAGAUCUCGAUCAGAAGAAGGCACUACAUGAGGAUCACCCAUGUAGAUUCUUAU | 5.25 | 8.88 | – | – | – |
| UGAACCGGAAAGAAGGCCUUGCUUUAACGUACAGGAGGAUAUUUCCUAUUUGUGAGCCUUGACAUGAGGAUCACCCAUGUAUCG | 479 | 116 | – | – | – |
| ACUACAUGCGAAUACAUGAGGAUCACCCAUGUCCAUAAGACCUAGGAUAUCCAGUAACCCUGCAAGGAGAAGGAGGAGAGCACU | – | – | 25.4 | 19.6 | – |
| UGGAAAUGAAUAGGAUAUCAGUGUUGUCUAUAACAUGAGGAUCACCCAUGUUUCCAUUGGCCUCGUGAGAAGGAUUCUAGUAUU | – | – | 81.6 | 22.3 | – |
| ACGGUAGUACAUGAGGAUCACCCAUGUGGUUUUCUAAGAGGAUAGGAUAUACGUCCAAGCGGCAGGUAGAAGGAUCGAGUUUGC | 41.7 | 34 | – | – | – |
| UCCAGACAUGAGGAUCACCCAUGUUGUGAUACCAGAACCGUGGAGUUCCCUUGGCAGCACUAAGAAGUUCCUGGAUCAGCUAGCG | – | – | – | – | apparent Kd (designed as: ON switch for theophylline, no ligand): 27.6 nM; apparent Kd (ligand present: theophylline, designed as: ON switch for theophylline): 32.8 nM |
| GGCUCCGUAGGAUAUCGUAUUAGCGACAUGAGGAUCACCCAUGUUCAUUUGUCCUCAAUACGAGAAGGACGAACUC | 16.1 | 18.3 | – | – | – |
